Series [1] is described as follows: folding enthalpy; higher = less favourable; fluorescence melt of hairpins on a sequencing array, two-state fit. The conditions noted are these: sodium 0.088 M. Put shortly: (§1)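 Hairpins were imaged by Cy3 fluorescence on a sequenced MiSeq flow cell with annealed Cy3 and quencher oligos, in 50 mM Na-HEPES pH 8.0, 25 mM NaCl, in 2.5 °C steps up to 60 °C. Bootstrapped two-state fits of normalised signals gave melting temperature and folding enthalpy. Four replicates were combined by inverse variance, and fitted temperatures were raised by 9.35 °C to match UV melts.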

Series [2] can be described thus: melting temperature; fluorescence melt of hairpins on a sequencing array, two-state fit, raised by 9.35 °C to match UV melts. The conditions noted are these: sodium 0.088 M. Put shortly:
as §1

Experimental findings from the array DNA melting data of Ke et al. (doi:10.1101/2024.01.08.574731) are described below.

With GCGATACGAAAGTACCGC (((.(((....))).))), in series [1], the folding enthalpy was -43.2 kcal/mol. Moreover, the Tm in series [2] is 54.2 °C.
For GCGATACGAAAGTACGC (((.(((....)))))), the folding enthalpy in series [1] is -29.6 kcal/mol. Also, in series [2], the Tm came out at 55.4 °C.
Regarding GCGATAGAAATATCGC ((((((....)))))), the folding enthalpy in series [1] is -41.7 kcal/mol. The Tm in series [2] is 58.3 °C.
On to GCGATAGCGAAAGCTCGC (((..(((....)))))), for which the folding enthalpy in series [1] was -18.5 kcal/mol. Besides, in series [2], the Tm came out at 51.5 °C.
In the same order, the values of GCGATAGGAAACCATCGC (((((.(....).))))) are -34.5 kcal/mol and 50.1 °C.
As for GCGATAGGAAACTACCGC (((.(((....))).))), the folding enthalpy in series [1] was -28.5 kcal/mol. In series [2], the Tm is 44.7 °C.
In the case of GCGATAGGAAACTATCGC (((((((....))))))), in series [1], the folding enthalpy was -57.2 kcal/mol. In addition, in series [2], the Tm was 65.9 °C.
Regarding GCGATCACGAAAGTGCGC (((..(((....)))))), the folding enthalpy in series [1] is -20.9 kcal/mol. Besides, the Tm in series [2] came out at 48.7 °C.
Take GCGATCCCTCGC ((((....)))): the folding enthalpy in series [1] is -24.1 kcal/mol. Moreover, in series [2], the Tm turned out to be 49.8 °C.
For GCGATCCGAAAGGACGC (((.(((....)))))), in that order: -37.7 kcal/mol and 61.3 °C.
Consider GCGATCCGTCGC ((((....)))), for which, in series [1], the folding enthalpy was -24.6 kcal/mol. Besides, the Tm in series [2] came out at 51.6 °C.
On to GCGATCGAAAGATATCGC ((((((....)))..))), for which the folding enthalpy in series [1] was -29.2 kcal/mol. Moreover, the Tm in series [2] turned out to be 47 °C.
In the same order, the values of GCGATCGAAAGATTCGC ((((((....))).))) are -45.1 kcal/mol and 53.5 °C.
Regarding GCGATCGATCGC ((((....)))), in series [1], the folding enthalpy is -41.2 kcal/mol. In addition, the Tm in series [2] was 56.5 °C.
For the sequence GCGATCGCGAAAGCGCGC (((..(((....)))))), in series [1], the folding enthalpy is -15.4 kcal/mol. Besides, the Tm in series [2] came out at 55.2 °C.
Regarding GCGATCGGAAACAATCGC (((((.(....).))))), the folding enthalpy in series [1] was -37.6 kcal/mol. Further, the Tm in series [2] amounted to 48.1 °C.
For the sequence GCGATCGGAAACGGTTGC ((.(.((....)).).)), the folding enthalpy in series [1] is -29.6 kcal/mol. Also, in series [2], the Tm is 44.9 °C.
For GCGATCGTTCGC ((((....)))), in that order: -29 kcal/mol and 50.4 °C.
Consider GCGATCTCTCGC ((((....)))), for which the folding enthalpy in series [1] was -31.1 kcal/mol. In series [2], the Tm was found to be 47.9 °C.
Consider GCGATGCGAAAGCACAGC ((..(((....)))..)), for which the folding enthalpy in series [1] was -19.2 kcal/mol. Besides, the Tm in series [2] was found to be 52 °C.
As to GCGATGCGAAAGCCTTGC ((.(.((....)).).)), the folding enthalpy in series [1] was -25.4 kcal/mol. For the same sequence, the Tm in series [2] turned out to be 36.3 °C.
Turning to GCGATGCGAAAGCGTAGC ((.(.((....)).).)), in series [1], the folding enthalpy was -24.6 kcal/mol. Moreover, the Tm in series [2] is 54.8 °C.
As for GCGATGCGAAAGCGTGGC ((.(.((....)).).)), the folding enthalpy in series [1] was -21.6 kcal/mol. Besides, the Tm in series [2] is 54.7 °C.
Take GCGATGCTCGC ((((...)))): the folding enthalpy in series [1] was -14.1 kcal/mol. The Tm in series [2] was 54.9 °C.
With GCGATGTATCGC ((((....)))), in series [1], the folding enthalpy was -28.2 kcal/mol. The Tm in series [2] came out at 56.7 °C.
Turning to GCGATTACTCGC ((((....)))), the folding enthalpy in series [1] was -23.7 kcal/mol. Besides, the Tm in series [2] is 49.3 °C.
On to GCGATTCCTCGC ((((....)))), for which, in series [1], the folding enthalpy is -22.4 kcal/mol. Besides, in series [2], the Tm turned out to be 49.5 °C.
Consider GCGATTCTCGC ((((...)))), for which, in series [1], the folding enthalpy was -21.7 kcal/mol. Also, in series [2], the Tm was found to be 52 °C.
Regarding GCGATTTATCGC ((((....)))), the folding enthalpy in series [1] is -28.4 kcal/mol. In addition, in series [2], the Tm stood at 68.7 °C.
For GCGATTTGTCGC ((((....)))), in that order: -23.5 kcal/mol and 54 °C.
In the case of GCGATTTTTCGC ((((....)))), the folding enthalpy in series [1] was -27.2 kcal/mol. Besides, the Tm in series [2] is 53.1 °C.
On to GCGCAACGAAAGTTACGC (((.(((....))).))), for which the folding enthalpy in series [1] is -44.9 kcal/mol. The Tm in series [2] stood at 57.5 °C.
Turning to GCGCAACGAAAGTTCCGC (((.(((....))).))), the folding enthalpy in series [1] was -30.5 kcal/mol. For the same sequence, the Tm in series [2] turned out to be 49.3 °C.
Consider GCGCAACGAAAGTTTCGC (((.(((....))).))), for which the folding enthalpy in series [1] is -43 kcal/mol. For the same sequence, the Tm in series [2] is 52.9 °C.
For GCGCACCGAAAGGTACGC (((.(((....))).))), the folding enthalpy in series [1] is -42.3 kcal/mol. For the same sequence, the Tm in series [2] amounted to 64.3 °C.
Regarding GCGCACCGAAAGGTCCGC (((.(((....))).))), the folding enthalpy in series [1] was -37.8 kcal/mol. Also, the Tm in series [2] was 55.6 °C.
As to GCGCACGAAAGTGACGC ((((((....))).))), in series [1], the folding enthalpy is -24 kcal/mol. Besides, the Tm in series [2] was determined as 63.3 °C.
For the sequence GCGCACGAAAGTGGCCGC ((((((....)))..))), in series [1], the folding enthalpy was -19.4 kcal/mol. For the same sequence, the Tm in series [2] stood at 54.1 °C.
Turning to GCGCACGAAAGTGTACGC ((((((....)))..))), the folding enthalpy in series [1] was -23.8 kcal/mol. In addition, the Tm in series [2] stood at 53.5 °C.
